Broadly, the koff is a measure of how fast the partners let go of each other. In general, kon refers to a measure of how fast the partners come together. For orientation: stoichiometry N means a count of units in the complex or per binding partner.

Where no end group is shown, it is not given here.

The source of these data is article PMC4899269 (Structure (London, England : 1993), 2016).

The test system of one test is JAK1 FERM–SH2. In words: Co-purification and size exclusion chromatography of JAK1/receptor complexes. Type of test: binding, human. Particulars: large scale co-expression, Ni-IMAC, TEV cleavage, SDS-PAGE. Put shortly:
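His-JAK1 FERM–SH2 (G35–K559) co-expressed in insect cells with one of two GST-tagged partners, co-infected at 1:1 viral ratio: GST-IFNLR1 (K250–T299), or a chimera of IFNLR residues K250–R260 fused to IL-10RA K264–K303. Lysates purified by Ni-IMAC then SEC. Complex fractions TEV-cleaved and put through a second SEC round.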
(Size exclusion chromatography separates by hydrodynamic size, large species first.)

Test [1] has as its target human JAK1 FERM–SH2 (as used in BioLayer Interferometry) (human, UniProt P23458 35-559). Nature of the test: BLI. A general note: BLI is a label-free optical method that tracks binding on a fibre tip over time.
A further test addresses JAK1 FERM–SH2 I240L (human, UniProt P23458 35-559, Ile240 to leucine). Nature of the test: BLI.
In a further test the target is JAK1 FERM–SH2 I240F (human, UniProt P23458 35-559, Ile240 to phenylalanine). In words: BLI.
JAK1 FERM–SH2 I240F, sequence (P23458 35-559 I240F): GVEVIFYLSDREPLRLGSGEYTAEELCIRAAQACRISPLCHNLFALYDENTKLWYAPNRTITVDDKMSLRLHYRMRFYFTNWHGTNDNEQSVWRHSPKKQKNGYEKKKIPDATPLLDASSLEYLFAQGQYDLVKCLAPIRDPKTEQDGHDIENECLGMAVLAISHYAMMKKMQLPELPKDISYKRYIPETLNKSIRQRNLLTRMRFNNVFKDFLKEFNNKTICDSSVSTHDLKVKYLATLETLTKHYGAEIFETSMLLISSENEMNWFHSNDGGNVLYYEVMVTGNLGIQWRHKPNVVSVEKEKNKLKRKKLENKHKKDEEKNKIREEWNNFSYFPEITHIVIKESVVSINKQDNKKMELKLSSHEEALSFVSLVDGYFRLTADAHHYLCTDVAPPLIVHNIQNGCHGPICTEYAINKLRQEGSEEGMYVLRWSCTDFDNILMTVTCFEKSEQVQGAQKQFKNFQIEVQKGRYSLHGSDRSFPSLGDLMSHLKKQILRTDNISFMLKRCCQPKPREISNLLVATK
The target in test [2] is human JAK1 FERM–SH2 (residues 35–559), His tag released with TEV (human, UniProt P23458 35-559). Nature of the test: SEC-MALS.
human JAK1 FERM–SH2 (residues 35–559), His tag released with TEV, sequence (P23458 35-559): as the sequence (P23458 35-559 I240F) above, with F206I counted along it

human JAK1 FERM–SH2 (as used in BioLayer Interferometry), sequence (P23458 35-559): as the sequence (P23458 35-559 I240F) above, with F206I counted along it
JAK1 FERM–SH2 I240L, sequence (P23458 35-559 I240L): as the sequence (P23458 35-559 I240F) above, with F206L counted along it

Turning to “IL10RA: GST-tagged human receptor cytoplasmic fragment with putative box1 and box2 motifs ({GST}-QLYVRRRKKLPSVLLFKKPSPFIFISQRPSPETQDTIHPLDEEAFLK)”, the “complex formation with JAK1 on purification / SEC (in words)” value with JAK1 FERM–SH2 was “formed a stable complex with JAK1”.

On to “box2 fragment of IFNLR1: GST-tagged fragment of IFNLR1 containing box2 sequences (residues 270–299) ({GST}-SGHTHPVATFQPSRPESVNDLFLCPQKELT)”, for which, in the test on JAK1 FERM–SH2, the “complex formation with JAK1 on purification / SEC (in words)” value is “did not co-purify with JAK1”.

Take “peptide containing IFNLR1 box1 and box2: GST-tagged IFNLR1 box1/box2 fragment (residues 250–299), co-expressed with JAK1 ({GST}-KTLMGNPWFQRAKMPRALDFSGHTHPVATFQPSRPESVNDLFLCPQKELT)”: the “complex formation with JAK1 on purification / SEC (in words)” value in the test with JAK1 FERM–SH2 is reported as “form a stable complex with JAK1”.

In test [1], KTLMGNPWFQRAKMPRALDFS (peptide, UniProt Q8IU57 250-270, looked up, also: biotin, position not given here) [biotinylated IFNLR1 box1 peptide (residues 250–270)] yielded a koff of 0.089 s⁻¹ and a kon of 72500 M⁻¹ s⁻¹. Moreover, in the test with JAK1 FERM–SH2 I240L, the binding result is given as “binds”. The binding result with JAK1 FERM–SH2 I240F is on record as “binds”.

In test [1], KTLMGNPWFQRAKMPRALDFSGHTHPVATFQPSRPESVNDLFLCPQKELT (peptide, UniProt Q8IU57 250-299, looked up, also: biotin, position not given here) [biotinylated IFNLR1 box1/box2 peptide (residues 250–299)] came in with an off-rate (koff) of 0.00355 s⁻¹ and a kon of 50400 M⁻¹ s⁻¹.

In test [1], KTLMGNPWFQRAKMPRALDFSGHTHPVATFQPSRPESVND (peptide, UniProt Q8IU57 250-289, looked up, also: biotin, position not given here) [biotinylated IFNLR1 box1Δbox2 peptide (residues 250–289)] yielded a koff of 0.0544 s⁻¹ and an on-rate constant (kon) of 34600 M⁻¹ s⁻¹.

With KTLMGNPWFQRAKMPRALDFSGHTHPVATFQPSRPESVNDLFLCPQKELT (peptide, UniProt Q8IU57 250-299, looked up) [IFNLR1 box1/box2 peptide (residues 250–299), GST released with TEV], the “stoichiometry N” value in test [2] was 1.
